# NALP3 yeast inh – NALP3 inhibition in yeast; AID 2825; Yeast reconstituted NLRP3/ASC/caspase-1, beta-gal luminescence, 24 h; inhibition, % at 10 µM; actives 0.39% (n = 330,000);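 active = inhibition of 50% or more; inactive = inhibition below 50%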
# UCH37 DUB inh – blocks the human deubiquitinase UCH37; actives 0.33% (n = 330,000); AID 588478; purified proteasome/UCH37, Ub-AMC cleavage fluorescence; Q9Y5K5; inhibition, % (no concentration beside the values);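 active = mean inhibition over replicate wells above about 20%, limit read from the data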
#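 Schedule: 30 min plus 25 min, room temperature / Material: human UCH37 within purified proteasomes / Technique: AMC fluorescence intensity at 355/460 nm / Buffer or medium: pH 7.4 Tris-HCl (50 mM) with ovalbumin, ATP-MgCl2, DTT / Controls: wells without proteasome as full block, compound-free enzyme plus substrate as uninhibited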
# Calb FLC – affects C. albicans growth with fluconazole. growth inhibition, % (no concentration beside the values). C. albicans CaCi-2 + fluconazole, Alamar Blue growth, 48 h. actives 0.57% (n = 300,000);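 active = growth inhibition above about 58% in most replicates, limit read from the data, passing the limit was not always enough; inconclusive = exactly half the replicates above a set limit; inactive = most replicates below a set limit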;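 note: all wells also contain fluconazole at 8 µg/ml as a sub-toxic cotreatment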
# NALP1 yeast inh – inhibitors of NALP1 inflammasome in yeast | S. cerevisiae NALP1/ASC/caspase-1 growth, X-gal OD620, 72 h | AID 2071 | inhibition, % at 10 µM | actives 0.61% (n = 280,000); in the data active = inhibition mostly above about 24%, no sharp cut-off; inactive = mostly below about 32%
# ALR inh – human ALR oxidase inhibition via reduced H2O2. actives 3.8% (n = 290,000). purified ALR, DTT oxidation, H2O2 HRP-luminol luminescence. inhibition, % (no concentration beside the values);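 active = mean replicate inhibition above about 79%, with every replicate also reaching it, limit read from the data; inconclusive = only one of the two criteria met; inactive = mean below limit and not every replicate reaching it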
# Target sequence (P55789 whole entry, looked up): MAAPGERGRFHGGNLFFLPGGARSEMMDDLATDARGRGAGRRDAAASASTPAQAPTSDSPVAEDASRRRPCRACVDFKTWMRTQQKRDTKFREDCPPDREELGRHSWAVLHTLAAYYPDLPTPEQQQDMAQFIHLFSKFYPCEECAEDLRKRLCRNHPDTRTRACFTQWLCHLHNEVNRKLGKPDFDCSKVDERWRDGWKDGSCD
# ATG4B inh – blocks human ATG4B protease cleavage of LC3 substrate; actives 0.51% (n = 340,000); ATG4B cleavage of LC3-PLA2, NBD-HPC fluorescence, 1 h; inhibition, % at 8.33 µM; Q9Y4P1; in the data active = inhibition above about 40%
# ATG4B confirm – ATG4B (human) inhibition, single-dose confirmed; shares compounds with ATG4B inh; ATG4B protease fluorescent substrate cleavage assay; inhibition, % at 8.33 µM; actives 92% (n = 320); in the data active = inhibition above about 39%
# PLA2 counter – counter-screen for ATG4B inhibitors: human phospholipase A2 | shares compounds with ATG4B inh | purified PLA2, NBD-C6-HPC fluorescence, 45 min | inhibition, % at 8.33 µM | actives 66% (n = 1,600); in the data active = inhibition above about 50%
# Target sequence (P04054 whole entry, looked up): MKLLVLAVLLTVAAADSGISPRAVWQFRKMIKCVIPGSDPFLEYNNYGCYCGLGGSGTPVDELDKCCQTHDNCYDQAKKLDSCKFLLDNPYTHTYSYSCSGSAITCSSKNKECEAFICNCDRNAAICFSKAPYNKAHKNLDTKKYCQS
# Numbers stand for hits; . = inactive; ? = inconclusive; / = no result given. Compounds with a hit are over-represented: about 4.8% of the library has one in this group of screens.
SMILES,NALP3 yeast inh,UCH37 DUB inh,Calb FLC,NALP1 yeast inh,ALR inh,ATG4B inh,PLA2 counter,others
CC1(C)Cc2ccccc2-c2nnc(SCC(=O)Nc3nc4ccccc4s3)n21,.,.,.,.,.,42,51,
COc1ccc(OC)c(S(=O)(=O)Nc2ccccc2C(=O)O)c1,.,.,.,.,.,.,/,
CCCCCCCCCCCCN1[C@@H](CC(=O)O)c2cc(C(F)(F)F)ccc2S1(=O)=O,.,.,.,/,98,59,72,
CCOC(=O)C1=C(C)N=c2sc(=Cc3ccco3)c(=O)n2C1c1cccc(OC)c1 (configuration not stated),/,.,/,/,/,/,/,
O=C(Cc1cccc2ccccc12)Nc1nc(-c2cccc([N+](=O)[O-])c2)cs1,.,.,.,.,.,.,/,
CC(CC(=O)Nc1ccccc1)=NNC(=O)COc1ccc(C)cc1Br,/,.,/,/,/,/,/,
Cc1cc(N/N=C/c2ccccc2Cl)nc(NCc2ccccc2)n1,.,/,.,.,.,85,91,
CC(=NNc1ccc([N+](=O)[O-])cc1[N+](=O)[O-])c1ccc(-n2nncc2C(C)(C)C)cc1,/,.,/,/,/,/,/,
O=c1oc(-c2ccccc2)nc2sc3c(c12)CCC3,.,.,.,.,.,56,.,ATG4B confirm=72
O=C1[C@H](Cc2ccccc2)NCC=CC[C@H](c2ccc(Cl)cc2)N1Cc1ccccc1,/,.,/,/,/,57,70,
CCOC(=O)CNC(=O)CSc1nnc(C)c(=O)[nH]1,.,.,.,.,.,.,/,
COc1cc(C=NNC(=O)c2nnn(-c3nonc3N)c2C(C)C)ccc1OCc1ccc(F)cc1,/,.,/,/,/,/,/,
NC(=O)c1ccc(CSc2nc3ccccc3s2)cc1,.,.,.,.,92,51,59,
CCc1cc(-c2n[nH]c(=S)n2CC)cs1,.,.,.,.,.,.,/,
COc1ccc2nc(N=C(N)NC(=O)C(C)(C)C)nc(C)c2c1,/,.,/,/,/,/,/,
CCC(CC)C(=O)Nc1cccc(C(C)=NNC(=O)c2c(Br)cnn2C)c1,/,.,/,/,/,/,/,
CC(C#N)Sc1nc2ccccc2c(=O)n1-c1ccccc1 (configuration not stated),.,.,.,.,.,47,56,
CC1(C)CC(=O)C2=C(C1)Nc1ccccc1NC2c1cccnc1 (configuration not stated),.,.,.,.,?,.,/,
Cc1ccc(-n2c(SCc3ccc([N+](=O)[O-])cc3)nc3ccccc3c2=O)cc1,.,.,.,.,.,41,.,
Cc1ccsc1C(=O)NCCC(c1ccccc1)c1ccccc1,.,.,?,.,.,41,.,
CCOc1ccc(C(=O)Nc2cc(NC(=O)c3ccc(OCC)c(Cl)c3)cc(C(=O)O)c2)cc1Cl,.,.,.,.,/,48,60,
Cc1ccc(-c2csc(NC(=O)c3cccc([N+](=O)[O-])c3C(=O)O)n2)cc1,.,.,.,.,.,53,69,
COc1cc(C=NNC(=O)C(=O)NCC2CCCO2)cc(Cl)c1O (configuration not stated),/,.,/,/,/,/,/,
Cc1ccc(S(=O)(=O)N(CC(=O)Nc2cccc([N+](=O)[O-])c2)C2CCCCC2)cc1,.,.,.,.,.,45,51,
O=C1NN(c2ccc(F)c(Cl)c2)C(=O)/C1=C\c1cccc(OC(=O)c2cccs2)c1,.,.,.,.,.,60,57,
SMILES,NALP3 yeast inh,UCH37 DUB inh,Calb FLC,NALP1 yeast inh,ALR inh,ATG4B inh,PLA2 counter,others
CC(=O)c1ccc(OCC(=O)NCC(c2ccco2)N2CCCCC2)cc1 (configuration not stated),.,.,.,.,.,.,/,
CCn1c(SCC(=O)NN=Cc2ccccc2OCC(=O)O)nnc1-c1ccc(OC)cc1,/,.,/,/,/,/,/,
CCCc1ccc(C(C)NC(=S)NCc2ccc(F)cc2)cc1 (configuration not stated),.,.,.,.,.,59,70,
CC(C)(C)C(=O)ON=C(N)Cc1ccc(-c2csnn2)cc1,/,.,/,/,/,/,/,
CC(C)(C)c1ccc(C(=O)Nc2ccccc2Cl)cc1,.,.,.,.,.,45,55,
CCc1ccc(CNc2ccc3c(c2)ncn3C(C)(C)C)cc1,.,.,.,.,.,.,/,
c1ccc(-c2ccc(C(c3ccccc3)n3ccnc3)cc2)cc1 (configuration not stated),/,.,/,.,.,41,.,ATG4B confirm=63

# High-throughput results as filed in PubChem BioAssay.
